Measured values gathered from unrelated publications.
Protocols differ between the studies behind these lines.
PDE4D: 3',5'-cyclic-AMP phosphodiesterase 4D (PDE4D, Homo sapiens, UniProt Q08499)
MTNR1B: Melatonin receptor type 1B (MTNR1B, Homo sapiens, UniProt P49286)

Structure (SMILES)	target	assay	system	setting	endpoint	result
O=C(O)c1cc(O)c2c(c1)C(=O)c1cccc(O)c1C2=O	PDE4D	enzyme activity, inhibitor, radiometric		50 µM	inhibition	9.01%
NC(=O)c1cccc(-c2cccc(OC(=O)NC3CCCCC3)c2)c1	Liver carboxylesterase 1 (CES1, Homo sapiens, UniProt P23141)	enzyme activity, inhibitor		pH 7.4	kinact/KI	4500 M⁻¹ s⁻¹
CCN(CC)CCCC[C@H](NC(=O)[C@H](CC(C)C)NC(=O)[C@H](C)NC(=O)[C@H](Cc1ccccc1)NC(=O)c1ccc(C(C)(C)C)cc1)C(=O)N[C@@H](CO)C(=O)OC	Prostaglandin E2 receptor EP4 subtype (PTGER4, Homo sapiens, UniProt P35408)	ligand displacement, radioligand		10 µM	remaining binding	95.2%
COc1ccc2cccc(C(CO)CNC(=O)CF)c2c1 (stereo not drawn)	MTNR1B	GTPγS binding, agonist, radiometric		cell membranes	Emax	99%
CC[C@H](C)[C@@H]1NC(=O)[C@@H]2CSSC[C@H](NC(=O)[C@@H](NC(=O)CN)[C@@H](C)O)C(=O)N[C@@H](CC(N)=O)C(=O)N[C@@H]([C@@H](C)O)C(=O)N3CCC[C@H]3C(=O)NCC(=O)N[C@H]3CSSC[C@H](NC(=O)[C@H](CCSC)NC(=O)[C@H](CC(C)C)NC(=O)[C@H](CCCNC(=N)N)NC(=O)CNC(=O)CNC(=O)[C@H](CC(=O)O)NC1=O)C(=O)NCC(=O)N[C@@H](CCC(=O)O)C(=O)N[C@@H]([C@@H](C)O)C(=O)N[C@H](C(=O)N[C@H](C(=O)NCC(=O)O)C(C)C)CSSC[C@H](NC(=O)[C@H]([C@@H](C)O)NC3=O)C(=O)N[C@@H](CO)C(=O)N[C@@H](Cc1c[nH]c3ccccc13)C(=O)N1CCC[C@H]1C(=O)N[C@@H](C(C)C)C(=O)N2	Prothrombin (F2, Homo sapiens, UniProt P00734)	binding, SPR			kon	1000 to 10000 M⁻¹ s⁻¹
CC1(C)[C@@H](O)CC[C@]2(C)[C@H]3C(=O)C=C4[C@@H]5C[C@@](C)(C(=O)O)CC[C@]5(C)CC[C@@]4(C)[C@]3(C)CC[C@@H]12	PDE4D	enzyme activity, inhibitor, radiometric		50 µM	inhibition	42.4%
Cc1nn(C)cc1-c1nc2c(N3CCN(Cc4ccc(Cl)cc4)CC3)c(Cl)cnc2[nH]1	Calcium/calmodulin-dependent protein kinase type 1G (CAMK1G, Homo sapiens, UniProt Q96NX5)	binding, competition with immobilised ligand		1 µM	remaining binding	100%
C[C@@]12C[C@@]3(O)O[C@@H](O1)[C@]1(COC(=O)c4ccccc4)[C@H]3C[C@@]12O[C@@H]1O[C@H](CO)[C@@H](O)[C@H](O)[C@H]1O	PDE4D	enzyme activity, inhibitor, radiometric		50 µM	inhibition	2.88%
Nc1ncc(-c2nc(N3CCOCC3)nc(N3CCOCC3)n2)c(C(F)F)n1	Non-receptor tyrosine-protein kinase TNK1 (TNK1, Homo sapiens, UniProt Q13470)	binding, competition with immobilised ligand		10 µM	remaining binding	83%
COc1ncccc1-c1cnn2ccc(N3CCN(C(=O)OC(C)C)CC3)nc12	Mitogen-activated protein kinase 7 (MAPK7, Homo sapiens, UniProt Q13164)	binding, competition with immobilised ligand		1 µM	remaining binding	100%
O=C(O)c1ccccc1O	PDE4D	enzyme activity, inhibitor, radiometric		50 µM	inhibition	3.34%
COc1ccc2[nH]cc(CCNC(=O)CI)c2c1	MTNR1B	β-arrestin recruitment, agonist	MT2	90 min	Emax	92%
